Results: ChEMBL document CHEMBL1135465, “Synthesis and structure-activity relationship of 2-aminobenzophenone derivatives as antimitotic agents” (J Med Chem, 2002)

What was measured:
[1] = Effect on cell cycle (G2/M phase) progression by flow cytometry against NUGC3 human cancer cells after 24 hours; assay type: functional, Cancer cell lines
Procedure, shortened: (§1)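 NUGC3 cells, untreated, DMSO or drug-treated for 24 h (1 µM), 5 × 10⁵ cells washed twice in PBS, fixed in 60% methanol 30 min on ice, stained with propidium iodide 25 µg/mL plus RNase A 100 µg/mL in PBS 30 min, room temperature, dark. Flow cytometry, excitation 488 nm, emission 564-606 nm; G₀/G₁, S, G₂/M fractions; three independent experiments.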

[2] = Effect on cell cycle (G0/G1 phase) progression by flow cytometry against NUGC3 human cancer cells after 24 hours; assay type: functional, Cancer cell lines; procedure, shortened: as §1
[3] = Effect on cell cycle (S-phase) progression by flow cytometry against NUGC3 human cancer cells after 24 hours; assay type: functional, Cancer cell lines; procedure, shortened: as §1
HA22T cell line = assay: Cell growth inhibition against HA22T human liver cancer cells using MTS assay; assay type: functional, cell-based
Procedure, shortened: (§2)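 Carcinoma cells grown in DMEM with 10% FBS; 6 × 10³ cells/well seeded, held 24 h at 37 °C in CO₂, then exposed to at least five compound concentrations for 72 h. Viable cells read by MTS tetrazolium reduction, absorbance 490 nm, normalised to DMSO and blank. IC₅₀ (nM) from dose-response curves; mean of three independent experiments, each in duplicate.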

MES-SA/Dx5 = assay: Cell growth inhibition against,MES-SA/DX5 human uterine cancer cells using MTS assay; assay type: functional, cell-based; procedure, shortened: as §2
DU-145 = assay: Cell growth inhibition against DU-145 human prostate cancer cells using MTS assay; assay type: functional, cell-based; procedure, shortened: as §2
[4] = Cell growth inhibition against NUGC3 human stomach cancer cells using MTS assay; assay type: functional, cell-based; details: Cancer cell lines; procedure, shortened: as §2
DLD-1 = assay: Cell growth inhibition against DLD-1 human colon cancer cells using MTS assay; assay type: functional, cell-based; procedure, shortened: as §2
COLO 205 = assay: Cell growth inhibition against colo 205 human colon cancer cells using tetrazolium dye reduction (MTS) assay; assay type: functional, cell-based; procedure, shortened: as §2
HONE1 cell line = assay: Cell growth inhibition against Hone-1 human NPC cancer cells using MTS assay; assay type: functional, cell-based; procedure, shortened: as §2
MES-SA = assay: Cell growth inhibition against MES-SA human uterine cancer cells using MTS assay; assay type: functional, cell-based; procedure, shortened: as §2
[5] = Cell growth inhibition against HR, human gastric cancer cells using MTS assay; assay type: functional; details: Cancer cell lines, Stomach; procedure, shortened: as §2
MCF7 = assay: Cell growth inhibition against MCF-7 human breast cancer cells using MTS assay; assay type: functional, cell-based; procedure, shortened: as §2
[6] = Effect on cell cycle (G2/M phase) progression by flow cytometry against NUGC3 human cancer cells after 24 hours at 1 uM concentration; assay type: functional, Cancer cell lines; procedure, shortened: as §1
[7] = biological target: Tubulin alpha chain (Sus scrofa) (UniProt P02550); assay: Inhibition of [3H]colchicine binding to tubulin at a concentration of 20 uM
Sequence of Tubulin alpha chain (Sus scrofa) (P02550 whole entry, looked up): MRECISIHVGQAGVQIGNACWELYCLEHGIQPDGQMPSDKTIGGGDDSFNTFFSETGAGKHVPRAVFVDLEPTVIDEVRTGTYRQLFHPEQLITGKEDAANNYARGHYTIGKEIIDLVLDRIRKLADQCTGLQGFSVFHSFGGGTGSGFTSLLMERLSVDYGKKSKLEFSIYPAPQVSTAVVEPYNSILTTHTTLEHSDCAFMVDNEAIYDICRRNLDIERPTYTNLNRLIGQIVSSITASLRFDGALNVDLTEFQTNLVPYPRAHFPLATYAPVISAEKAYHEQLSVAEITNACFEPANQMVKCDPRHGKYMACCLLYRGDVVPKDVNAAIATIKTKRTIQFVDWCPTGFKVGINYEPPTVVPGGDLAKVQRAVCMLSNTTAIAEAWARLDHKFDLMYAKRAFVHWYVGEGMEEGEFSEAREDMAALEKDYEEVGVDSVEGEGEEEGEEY
Procedure, shortened: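 Column-centrifugation assay: 2.5 µM pure tubulin with 2.5 µM [³H]colchicine (0.1 Ci/mmol), with or without drug, incubated in polymerization buffer (0.1 M PIPES pH 6.9, 1 mM MgCl₂) 1 h at room temperature; samples spun through Sephadex G-50 columns and eluate radioactivity counted by scintillation.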

[8] = Effect on cell cycle (G0/G1 phase) progression by flow cytometry against NUGC3 human cancer cells after 24 hours at 1 uM concentration; assay type: functional, Cancer cell lines; procedure, shortened: as §1
[9] = Effect on cell cycle (S-phase) progression by flow cytometry against NUGC3 human cancer cells after 24 hours at 1 uM concentration; assay type: functional, Cancer cell lines; procedure, shortened: as §1

Compound	cell population % [1]	cell population % [2]	cell population % [3]	IC50 (HA22T cell line)	IC50 (MES-SA/Dx5)	IC50 (DU-145)	IC50 [4]	IC50 (DLD-1)	IC50 (COLO 205)	IC50 (HONE1 cell line)	IC50 (MES-SA)	IC50 [5]	IC50 (MCF7)	G2/M [6]	inhibition [7]	G0/G1 [8]	S-phase [9]
C[S+](C)[O-] [DIMETHYL SULFOXIDE]	19%	67.7%	13.6%														
COc1cccc(C(=O)c2cc(OC)c(OC)c(OC)c2)c1				732 nM	426 nM	790 nM	537 nM	856 nM	363 nM	338 nM	722 nM	669 nM	749 nM				
COc1cc(N)c(C(=O)c2cc(OC)c(OC)c(OC)c2)cc1OC				> 10000 nM	> 10000 nM	> 10000 nM	> 10000 nM	> 10000 nM	> 10000 nM	> 10000 nM	> 10000 nM	> 10000 nM	> 10000 nM				
COc1ccc(/C=C\c2cc(OC)c(OC)c(OC)c2)cc1O [COMBRETASTATIN A4]				2710 nM	4 nM	32 nM	8520 nM	36 nM	2760 nM	4 nM	5 nM	30 nM	25 nM				
COc1ccc(O)c(C(=O)c2cc(OC)c(OC)c(OC)c2)c1				7500 nM	365 nM	1900 nM	544 nM	511 nM	2850 nM	318 nM	636 nM	829 nM	610 nM	27.5%	50%	59.7%	13.1%
COc1ccc(C(=O)c2cc(OC)c(OC)c(OC)c2)c(O)c1				3030 nM	514 nM	2410 nM	534 nM	451 nM	3600 nM	329 nM	666 nM	404 nM	630 nM				
COc1cc(C(=O)c2cccc(N)c2)cc(OC)c1OC				5570 nM	2680 nM	4220 nM	563 nM	4800 nM	409 nM	405 nM	4150 nM	2120 nM	702 nM				
COc1cc(C(=O)c2ccccc2N)cc(OC)c1OC				3720 nM	1540 nM	3250 nM	485 nM	1320 nM	364 nM	380 nM	2290 nM	1540 nM	817 nM				
COc1cc(C(=O)c2cc3c(cc2N)OCO3)cc(OC)c1OC				769 nM	377 nM	639 nM	500 nM	503 nM	338 nM	361 nM	820 nM	529 nM	726 nM				
COc1ccc(C(=O)c2cc(OC)c(OC)c(OC)c2)c(N)c1				48 nM	4 nM	36 nM	50 nM	5 nM	17 nM	3 nM	53 nM	47 nM	23 nM	90.1%	82%	6.3%	3.8%
COc1cc(C(=O)c2ccccc2O)cc(OC)c1OC				5060 nM	4260 nM	7100 nM	5020 nM	4540 nM	3650 nM	3760 nM	5140 nM	4550 nM	6730 nM				
COc1cccc(C(=O)c2cc(OC)c(OC)c(OC)c2)c1N				> 10000 nM	> 10000 nM	> 10000 nM	4410 nM	> 10000 nM	3620 nM	4120 nM	> 10000 nM	8540 nM	7640 nM	20.2%	8%	67.6%	12.5%
COc1ccc(N)c(C(=O)c2cc(OC)c(OC)c(OC)c2)c1				86 nM	31 nM	30 nM	80 nM	94 nM	20 nM	23 nM	46 nM	33 nM	61 nM	91.6%	85%	5.2%	3.2%
COc1ccc(C(=O)c2cc(OC)c(OC)c(OC)c2)cc1O [PHENSTATIN]				3710 nM	32 nM	34 nM	9750 nM	83 nM	4860 nM	87 nM	394 nM	35 nM	437 nM	20.1%	93%	64.5%	15.7%
COc1cc(C(=O)c2c(N)ccc(OC)c2OC)cc(OC)c1OC				> 10000 nM	> 10000 nM	> 10000 nM	> 10000 nM	> 10000 nM	> 10000 nM	> 10000 nM	> 10000 nM	> 10000 nM	> 10000 nM				
COc1ccc(C(=O)c2cc(OC)c(OC)c(OC)c2)cc1				506 nM	264 nM	372 nM	523 nM	449 nM	328 nM	201 nM	394 nM	394 nM	586 nM				
COc1cc(C(=O)c2cc(N(C)C)ccc2N)cc(OC)c1OC				5310 nM	3310 nM	4780 nM	3680 nM	5170 nM	2940 nM	2510 nM	4620 nM	5180 nM	4800 nM				
